Experimental data: paper PMC2217202 (The Journal of General Physiology, 2000)
Where two headings read alike, the source gives them in different places.

How the values were obtained:
AE1 [1] = conditions: ref Knauf et al. 1995; cited from earlier work
[2] = biological target: T1, AE1 (band 3) protein in human red blood cells (Homo sapiens, UniProt P02730); experiment: Inhibition of 36Cl exchange flux at 0°C after equilibration with WW781; type: cell-based; conditions: for IC50: read-out: K eqW, 0°C, mean ± SEM
T1 sequence (P02730 1-911): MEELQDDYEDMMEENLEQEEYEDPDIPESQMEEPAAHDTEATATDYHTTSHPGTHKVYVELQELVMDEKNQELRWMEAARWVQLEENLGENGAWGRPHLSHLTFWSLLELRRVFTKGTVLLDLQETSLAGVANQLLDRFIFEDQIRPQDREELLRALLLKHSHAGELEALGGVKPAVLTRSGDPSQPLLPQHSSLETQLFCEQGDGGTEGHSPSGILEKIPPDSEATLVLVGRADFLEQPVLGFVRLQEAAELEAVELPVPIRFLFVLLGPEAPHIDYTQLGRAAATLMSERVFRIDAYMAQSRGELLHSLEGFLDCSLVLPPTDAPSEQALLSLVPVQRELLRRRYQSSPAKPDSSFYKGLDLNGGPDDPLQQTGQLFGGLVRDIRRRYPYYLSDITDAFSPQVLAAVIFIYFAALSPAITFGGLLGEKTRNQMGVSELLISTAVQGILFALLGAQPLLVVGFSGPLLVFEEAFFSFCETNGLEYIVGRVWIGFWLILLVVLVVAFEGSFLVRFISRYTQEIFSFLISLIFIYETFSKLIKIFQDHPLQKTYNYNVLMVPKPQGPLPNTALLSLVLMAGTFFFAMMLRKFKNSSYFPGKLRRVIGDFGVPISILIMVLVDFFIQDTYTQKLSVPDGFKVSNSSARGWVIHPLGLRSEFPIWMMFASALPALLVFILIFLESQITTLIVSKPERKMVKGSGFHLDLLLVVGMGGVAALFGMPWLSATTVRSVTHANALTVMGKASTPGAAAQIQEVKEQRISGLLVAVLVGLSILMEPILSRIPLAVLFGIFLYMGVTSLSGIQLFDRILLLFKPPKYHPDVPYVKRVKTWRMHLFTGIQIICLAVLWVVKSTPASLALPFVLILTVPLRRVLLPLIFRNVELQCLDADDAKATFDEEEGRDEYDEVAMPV
In short: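 Washed human RBCs (150 mM KCl, 20 mM HEPES, 24 mM sucrose, pH 6.9) at 0.25% hematocrit, internal Cl− set by nystatin, pretreated ≥2 min with test compound (1% ethanol), loaded with 36Cl (2-10 µCi/ml, 10 min, 0°C), then efflux into ice-cold medium with the same compound level. In 2 mM Cl− medium, no pretreatment and sampling began ≥4 min. Fit to single-site inhibition.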

[3] = test system: net Cl^− permeability, PCl; conditions: ref Freedman and Novak 1983; cited from earlier work
[4] = biological target: T1, AE1 (band 3) protein in human red blood cells; experiment: Inhibition of 36Cl exchange flux at 0°C after short exposure to WW781; type: cell-based; conditions: for rate constant for 36Cl exchange, k: 0°C (control 0.0507); for IC50: read-out: K 1W, 0°C
In short: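 Human RBCs loaded with 36Cl (10 min, 0°C) without pretreatment, resuspended in ice-cold medium with test compound (0.25-1.5 µM, 1% ethanol); nystatin equalized Cl− for non-150 mM media, citrate-sucrose replacing Cl−. Rapid-filtration samples were taken mostly before 30 s, never after 45 s. k was the slope of ln(P∞−Pt) versus time. Dissociation constants came from nonlinear least-squares single-site fits and Dixon plots.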

AE1 [5] = type: cell-based, human; conditions: at saturating concentrations of WW781, 150 mM Cl− inside and outside
AE1 [6] = conditions: cells with 150 mM Cl− inside and outside; ref Raha et al. 1993; cited from earlier work

CCCCN1C(=O)C(=CC=CC=CC2C(=O)N(CCCC)C(=O)N(CCCC)C2=O)C(=O)N(CCCC)C1=O [diBA(5)C4, bis-(1,3-dibutylbarbituric acid)-pentamethine oxonol]
inhibition of the transport system (AE1 [1]): most potent known inhibitor

CCCCN1C(=O)C(C=CC=CC=C2C(=O)N(c3ccc(S(=O)(=O)O)cc3)N=C2C)C(=O)N(CCCC)C1=O [WW781, [3-methyl-1-p-sulfophenyl-5-pyrazolone-(4)]-[1,3-dibutylbarbituric acid]-pentamethine oxonol]
K 2/1W,ECl/K 2/1W,E [2]: 0.12 − 0.15
K 2/1W,ECl ([2]; Cl−-loaded forms): 1.8 − 2.2
K 2/1W,Ei ([2]; Ei form): ≤34.
free energy difference ΔG^0 between complex 2 and complex 1 ([2]; Eo form of AE1, from K 2/1W,Eo): -1.82 kcal/mol
K 1W/K eqW ([2]; [Cli = o] 5 mM): 15.5
K 1W/K eqW ([2]; [Cli = o] 150 mM): 9.0
K 1W/K eqW ([2]; [Cli = o] 600 mM): 3.8
K 1W/K eqW ([2]; [Cli] = 150, [Clo] = 2 mM): 25.2
slope of K eqW as a function of [Cl−] ([2]; best-fit straight line, [Cli] = [Clo] (Fig. 10)): 0.00016 ± 0.00004 μM/mM
preference for the Eo form of AE1 as compared with the Ei form ([2]; both initial binding and equilibrium association): > 10 fold
K eqW,Ei/K eqW,Eo ([2]; equilibrium binding): ≥12.
Ki ([2]; read-out: K eqW,EIi, mean ± SEM of two experiments): 280 ± 70 nM
Ki ([2]; read-out: K eqW,Ei (minimum value), range over both estimates of K eqW,E): 33 to 46 nM
IC50 ([2]; [Cli = o] 150 mM): 66 ± 12 nM
IC50 ([2]; [Cli = o] 600 mM): 143 ± 29 nM
IC50 ([2]; [Cli] = 150, [Clo] = 2 mM): 5.5 ± 0.3 nM
effect on net Cl− permeability, PCl [3]: increase
rate constant for 36Cl exchange, k ([4]; 0.25 μM WW781, 150 mM Cl− medium): 0.0389 s⁻¹
rate constant for 36Cl exchange, k ([4]; 0.5 μM WW781, 150 mM Cl− medium): 0.0316 s⁻¹
rate constant for 36Cl exchange, k ([4]; 1 μM WW781, 150 mM Cl− medium): 0.0274 s⁻¹
rate constant for 36Cl exchange, k ([4]; 1.5 μM WW781, 150 mM Cl− medium): 0.0203 s⁻¹
K 1W,ECl/K 1W,E ([4]; initial binding): 0.73 − 0.74
K 1W,Ei/K 1W,Eo ([4]; initial binding): 14.
IC50 ([4]; [Cli = o] 20 mM, nystatin-treated cells): 900 ± 210 nM
IC50 ([4]; [Cli = o] 150 mM, mean ± SEM): 590 ± 50 nM
IC50 ([4]; [Cli = o] 600 mM, nystatin-treated cells, mean ± SEM): 540 ± 100 nM
IC50 ([4]; [Cli] = 150, [Clo] = 2 mM, mean ± SEM): 140 ± 10 nM
half-time for formation of complex 2 (AE1 [5]): 33 s
k W-AE1,W•AE1 (backward rate constant, complex 2 to complex 1) (AE1 [6]): 0.15 min⁻¹
k W•AE1,W-AE1 (forward rate constant for formation of complex 2) (AE1 [6]): ~1.1 min⁻¹
